Key:
CYP199A4 (wild type) = conditions: WT CYP199A4; cited from earlier work
CYP199A4 F182A/D251E = assay: H2O2-dependent O-demethylation, F182A/D251E; type: biochemical, Rhodopseudomonas palustris
How it was run: (§1)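 Enzyme (1 μM) is reacted with methoxy-substituted benzoic acid substrate (2 mM) and H2O2 (10 mM) as sole oxidant, in Tris–HCl pH 7.4 at 30 °C. Demethylation products are quantified chromatographically against a benzophenone internal standard, and activity is expressed as turnover number.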

CYP199A4 F182A/D251H = assay: H2O2-dependent O-demethylation, F182A/D251H; type: biochemical, Rhodopseudomonas palustris
How it was run: as §1

CYP199A4 F182A/P90A = assay: H2O2-dependent O-demethylation of benzoic acid derivatives, F182A/P90A; type: biochemical, Rhodopseudomonas palustris; conditions: catalyzed by F182A/P90A; P450 1 μM, substrate 2 mM, H2O2 10 mM, Tris-HCl pH 7.4, 30 °C
How it was run: (§2)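 Purified CYP199A4 double mutant (1 μM), a methoxy-substituted benzoic acid substrate (2 mM) and H2O2 (10 mM, the only oxidant) in Tris–HCl pH 7.4 at 30 °C. Demethylation and further-oxidation products are quantified against a benzophenone internal standard and expressed as turnover number per P450.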

[1] = test system: engineered CYP199A4 peroxygenase variants; assay: O-demethylation by the library of engineered CYP199A4 peroxygenase variants; type: biochemical, Rhodopseudomonas palustris; conditions: H2O2-dependent reaction
CYP199A4 F182A = target: T1, CYP199A4 F182A (Rhodopseudomonas palustris, UniProt Q2IU02, F183A); assay: UV-visible spectral titration of substrate binding
T1 sequence (Q2IU02 1-410 F183A): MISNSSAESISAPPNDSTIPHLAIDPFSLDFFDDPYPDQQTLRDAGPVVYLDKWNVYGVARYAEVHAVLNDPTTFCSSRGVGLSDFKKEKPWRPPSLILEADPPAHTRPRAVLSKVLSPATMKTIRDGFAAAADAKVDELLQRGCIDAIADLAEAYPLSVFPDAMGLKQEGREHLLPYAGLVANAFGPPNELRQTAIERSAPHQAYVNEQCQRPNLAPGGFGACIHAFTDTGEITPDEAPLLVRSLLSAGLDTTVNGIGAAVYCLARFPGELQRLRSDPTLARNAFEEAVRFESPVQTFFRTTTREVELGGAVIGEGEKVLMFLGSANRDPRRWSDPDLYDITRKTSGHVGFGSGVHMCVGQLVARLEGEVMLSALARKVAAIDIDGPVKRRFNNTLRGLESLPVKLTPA

CYP199A4 F182A/V355A = assay: H2O2-dependent O-demethylation of benzoic acid derivatives, F182A/V355A; type: biochemical, Rhodopseudomonas palustris; conditions: catalyzed by F182A/V355A
How it was run: as §2

Structure (SMILES)	O-demethylation / conversion by the examined CYP199A4 variants (in words) [1]	also measured
COc1ccc(C(=O)O)cc1 [Compound 1, 4-methoxybenzoic acid]	–	catalytic turnover number (TON) of H2O2-dependent demethylation (CYP199A4 (wild type)): 6 μM (μM P450)^−1; reduction of catalytic activity compared with F182A (CYP199A4 F182A/D251E): 50 fold; reduction of catalytic activity compared with F182A (CYP199A4 F182A/D251H): 50 fold; TON of demethylation product (CYP199A4 F182A/P90A): 1100 μM (μM P450)^−1
COc1cccc(C(=O)O)c1OC [Compound 8, 2,3-dimethoxybenzoic acid]	not converted	–
COc1cc(OC)cc(C(=O)O)c1 [Compound 6, 3,5-dimethoxybenzoic acid]	can be demethylated	–
COc1ccc(OC)c(C(=O)O)c1 [Compound 7, 2,5-dimethoxybenzoic acid]	not converted	–
COc1cccc(C(=O)O)c1 [Compound 2, 3-methoxybenzoic acid]	can be demethylated	–
COc1ccccc1C(=O)O [Compound 3, 2-methoxybenzoic acid]	no reaction product was detected	–
COc1cc(C(=O)O)ccc1O [Compound 20, 4-hydroxy-3-methoxybenzoic acid]	not demethylated	–
COc1cc(C(=O)O)cc(OC)c1O [Compound 21, 4-hydroxy-3,5-dimethoxybenzoic acid]	did not convert	–
COc1cc(C(=O)O)cc(OC)c1OC [Compound 9, 3,4,5-trimethoxy benzoic acid]	no conversions detected	–
COc1c(C)cc(C(=O)O)cc1C [Compound 12, 3,5-dimethyl-4-methoxy benzoic acid]	–	Kd (CYP199A4 F182A): 123 µM; product formed (in words) (CYP199A4 F182A/V355A; H2O2-dependent reaction): a single product (not 3,5-dimethyl-4-hydroxybenzoic acid)
COc1ccc(C(=O)O)cc1[N+](=O)[O-] [Compound 17, 4-methoxy-3-nitrobenzoic acid]	–	TON of demethylation product (CYP199A4 F182A/P90A): 926 μM (μM P450)^−1; TON of over-oxidation product 4,5-dihydroxy-3-nitrobenzoic acid (CYP199A4 F182A/P90A): 416 μM (μM P450)^−1
COc1ccc(C(=O)O)cc1C [Compound 11, 3-methyl-4-methoxybenzoic acid]	–	TON of demethylation (CYP199A4 F182A/V355A; P450 1 μM, substrate 2 mM, H2O2 10 mM, Tris-HCl pH 7.4, 30 °C): 1290 μM (μM P450)^−1
COc1c(Cl)cc(C(=O)O)cc1Cl [Compound 15, 3,5-dichloro-4-methoxy benzoic acid]	no conversions detected	–

From article PMC11134341 (Chemical Science, 2024)
